High-throughput results from PubChem BioAssay.
S100A4 inh HTS – S100A4-myosin IIA interaction inhibition. S100A4/TAMRA-MyoIIA peptide fluorescence polarization. P26447. actives 0.14% (n = 360,000). inhibition, % at 10.7 µM;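 active = mean inhibition of at least 70% across replicates, with every replicate also reaching that level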
Target sequence (P26447 whole entry, looked up): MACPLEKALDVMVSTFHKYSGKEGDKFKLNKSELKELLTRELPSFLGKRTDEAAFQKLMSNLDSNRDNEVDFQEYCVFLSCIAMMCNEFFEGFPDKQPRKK
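Test system: S100A4 monomer protein. Medium: HEPES buffer with Ca2+, pH 7.2. Reagent: fluorescent myosin IIA peptide, 5 nM. Compound dosing: single-point compound testing. Timing: 5 min between mix addition and reading. Benchmarks: DMSO neutral and TFP positive wells.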
Ecoli rRNA inh – inhibits bacterial ribosomal RNA function over humanized ribosomes | actives 1.6% (n = 350,000) | AID 720706 | E. coli WT GFP vs humanized-ribosome RFP mutants, fluorescence, 24 h; hits give low values; DMSO median 0, no signal -100 | GFP signal change (wild-type ribosome), % (test concentration not listed);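 active = significant combined selectivity score with lowered wild-type GFP, culture density cut under 30%, mutant RFP and density less affected; inactive = any of these conditions unmet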
FN deposit inh – fibronectin deposition inhibition; AH1F fibroblasts, Alexa488-fibronectin deposition fluorescence, overnight; inhibition, % at 12.6 µM; actives 0.086% (n = 350,000);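 active = mean inhibition across replicates of 30% or more, regardless of how many single replicates reach that level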
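Schedule: 1 h cell adhesion before compound, then overnight fibronectin incubation; test system: AH1F fibroblast monolayer depositing Alexa488-labelled fibronectin into matrix; quantity: 10000 AH1F cells per well; probe or stimulus: fluorescent fibronectin at 24 nM final; signal: fluorescence, ex 485 nm, em 525 nm; evaluation: percent inhibition as loss of matrix-bound fibronectin fluorescence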
Vif inh – blocks HIV Vif function; HEK293T cells, Vif self-association by quenched fluorescence, imaging, 24 h; inhibition, % at 7.49 µM; actives 0.35% (n = 340,000); AID 602346; in the data active = inhibition above about 50%, passing the limit was not always enough
miR-122 sensor – inhibitors of miR-122 in Huh7 cells; Huh7 miR-122 Renilla luciferase sensor, 48 h; neutral wells = 0, positive control = 100; actives 0.3% (n = 340,000); AID 602342; activation (reporter increase), % at 12.5 µM;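 active = mean replicate activation score at least 90 and every replicate individually at or above 90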;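 note: higher luciferase means less miR-122 activity so hits act as miR-122 inhibitors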
HIV Env fusion – HIV envelope-mediated fusion inhibition; HeLa-JRFL Env/CEM21 cell fusion, luciferase; inhibition, % at 12.3 µM; actives 1.1% (n = 360,000);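 active = mean replicate inhibition score of at least 50 and every replicate individually at or above 50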
A number is an active result. Most compounds without a hit are left out; they make up all but 2.6% or so of the library.

`CCOC(=O)c1cccc(NS(=O)(=O)c2ccc(NC(C)=O)cc2)c1` gave Vif inh inactive, miR-122 sensor inactive and HIV Env fusion 106.
O=C(C[C@H]1CC[C@@H]2[C@H](COC[C@H](O)CN2C(=O)Nc2ccc(Cl)c(Cl)c2)O1)NC1CCC1 was read as S100A4 inh HTS inactive, Ecoli rRNA inh inactive, FN deposit inh inactive, miR-122 sensor inactive and HIV Env fusion inactive.
`CCC1CCCCN1CCCNC(=O)c1cc2c(=O)[nH]c3ccccc3c2n1C` (stereo unspecified) gave S100A4 inh HTS inactive, Ecoli rRNA inh inactive, FN deposit inh inactive, Vif inh inactive and HIV Env fusion inactive.
CCCCn1c(SCC(=O)Nc2nnc(CC)s2)nc2c1c(=O)n(C)c(=O)n2C was read as Vif inh inactive, miR-122 sensor 237.4 and HIV Env fusion inactive.
Screening Cc1cccc(N2CCN(C(=O)CNC(=O)Cc3ccccc3)CC2)c1C returned S100A4 inh HTS inactive, Ecoli rRNA inh inactive, FN deposit inh inactive and Vif inh inactive.
For COc1ccc(CN(C)C[C@@H]2Oc3c(NS(C)(=O)=O)cccc3C(=O)N([C@@H](C)CO)C[C@@H]2C)cc1 the results were S100A4 inh HTS inactive, Ecoli rRNA inh inactive, miR-122 sensor inactive and HIV Env fusion inactive.
For O=C(Cc1cccnc1)N[C@H]1CC[C@H](CCNS(=O)(=O)c2ccccc2Cl)O[C@@H]1CO the results were S100A4 inh HTS inactive, Ecoli rRNA inh inactive and FN deposit inh inactive.
`Cc1ccc2[nH]c(C(=O)N3CCCC(Nc4ccc(F)cc4)C3)cc2c1` (stereo unspecified) gave S100A4 inh HTS inactive, Ecoli rRNA inh -34.5, FN deposit inh inactive, Vif inh inactive, miR-122 sensor inactive and HIV Env fusion inactive.
`COc1ccc(NS(=O)(=O)c2cc(NC(=O)CCc3ccc(OC)c(OC)c3)ccc2N2CCOCC2)cc1` gave S100A4 inh HTS inactive, Ecoli rRNA inh inactive, FN deposit inh inactive, Vif inh inactive, miR-122 sensor 118.1 and HIV Env fusion inactive.
CNC(=O)NC(=O)C(C)OC(=O)c1ccc(Cl)c(S(=O)(=O)Nc2ccc(F)cc2)c1 (stereo unspecified) was read as S100A4 inh HTS inactive, Ecoli rRNA inh -26, FN deposit inh inactive, Vif inh inactive, miR-122 sensor 215 and HIV Env fusion inactive.
Screening CC(=O)c1cccc(OCC(=O)Nc2ccccc2N2CCOCC2)c1 returned S100A4 inh HTS inactive, FN deposit inh inactive, Vif inh inactive and miR-122 sensor 93.
COc1cc(NC(=O)COc2ccccc2C)ccc1NC(=O)c1ccco1 was read as S100A4 inh HTS inactive, Ecoli rRNA inh inactive, FN deposit inh inactive, Vif inh inactive, miR-122 sensor inactive and HIV Env fusion inactive.
For Cc1ccc(CNS(=O)(=O)c2ccc3c(c2)CCN3C(=O)C2CCC2)cc1 the results were S100A4 inh HTS inactive, Ecoli rRNA inh inactive, FN deposit inh inactive, Vif inh inactive, miR-122 sensor inactive and HIV Env fusion inactive.
Screening COCC(=O)Nc1ccc2c(c1)[C@H]1C[C@@H](CC(=O)N3CCc4ccccc4C3)O[C@H](CO)[C@H]1O2 returned S100A4 inh HTS inactive, Ecoli rRNA inh inactive and miR-122 sensor inactive.
`N#CCC(=O)Nc1nc(-c2ccc3c(c2)OCCO3)cs1` gave S100A4 inh HTS inactive, Ecoli rRNA inh inactive, FN deposit inh inactive, Vif inh inactive and HIV Env fusion inactive.
Cc1ccc(S(=O)(=O)Nc2ccc3c(c2)C(=O)N([C@H](C)CO)C[C@H](C)[C@@H](CN(C)S(=O)(=O)c2ccc(C)cc2)O3)cc1 was read as S100A4 inh HTS inactive, Ecoli rRNA inh inactive, miR-122 sensor inactive and HIV Env fusion inactive.
Cc1ccc(NC(=O)NNC(=O)COc2ccc([N+](=O)[O-])cc2)cc1C was read as S100A4 inh HTS inactive, Ecoli rRNA inh inactive, FN deposit inh inactive and Vif inh inactive.
Screening CCCCn1c(SCC(=O)Nc2nnc(C)s2)nc2c1c(=O)n(C)c(=O)n2C returned FN deposit inh inactive, Vif inh inactive, miR-122 sensor inactive and HIV Env fusion inactive.
O=C(Nc1ccc(Cl)cc1)Nc1cccc(C(=O)O)c1 was read as S100A4 inh HTS inactive, Ecoli rRNA inh inactive, FN deposit inh inactive, Vif inh inactive, miR-122 sensor inactive and HIV Env fusion 71.
CCOc1ccc(OCc2cccc(C(=O)N3CCCC3)c2)cc1 was read as S100A4 inh HTS inactive, Ecoli rRNA inh inactive, Vif inh 53 and miR-122 sensor inactive.
O=C(CC1CC1)N1CC(=O)N2[C@H](CO)[C@@H](c3ccc(C#Cc4ccccc4)cc3)[C@@H]2C1 was read as S100A4 inh HTS inactive and Ecoli rRNA inh inactive.
Cc1noc(C)c1NC(=O)Nc1ccc2c(c1)CC(=O)N([C@H](C)CO)C[C@H](C)[C@@H](CN(C)C(=O)Nc1ccc3c(c1)OCO3)O2 was read as S100A4 inh HTS inactive, Ecoli rRNA inh inactive, miR-122 sensor inactive and HIV Env fusion inactive.
CCCCSc1nnc(CCCCCNC(=O)OC(C)(C)C)o1 was read as FN deposit inh inactive, Vif inh inactive, miR-122 sensor inactive and HIV Env fusion 55.
For CCOC(=O)c1c2ccc(OCC(=O)NN)cc2n2ccccc12 the results were S100A4 inh HTS inactive, Ecoli rRNA inh -24, FN deposit inh inactive, Vif inh inactive and HIV Env fusion inactive.
`O=C1/C(=C/c2ccncc2)CCC/C1=C\c1ccncc1` gave S100A4 inh HTS inactive, Ecoli rRNA inh inactive, FN deposit inh inactive, Vif inh inactive, miR-122 sensor inactive and HIV Env fusion 89.
COc1ccc(C(=O)N(C)C2(C)CCS(=O)(=O)C2)cc1OC (stereo unspecified) was read as S100A4 inh HTS 183.5, Ecoli rRNA inh inactive, FN deposit inh inactive, Vif inh inactive and HIV Env fusion inactive.
N#C[C@@H]1[C@H](c2ccccc2-c2cccc(F)c2)[C@@H](CO)N1C(=O)C1CC1 was read as S100A4 inh HTS 77, Ecoli rRNA inh inactive and FN deposit inh inactive.
Screening C=CCn1c(SCC(=O)c2ccc(O)c(O)c2)nnc1-c1ccccc1OC returned S100A4 inh HTS inactive, Ecoli rRNA inh inactive, FN deposit inh inactive, Vif inh 54 and HIV Env fusion inactive.
Screening COc1ccc(-c2ccc3c(c2)C2CC3CCN2C(=O)C(C)(C)C)cc1 (stereo unspecified) returned S100A4 inh HTS inactive, Ecoli rRNA inh -29.9, FN deposit inh inactive, miR-122 sensor inactive and HIV Env fusion inactive.
